Screening results from PubChem.
A selection: hits, their analogues and other compounds. The true share with any hit is near 4.4%.
m5-HT2A agonist: activates the mouse 5-HT2A serotonin receptor. P35363. CHO-K1 mHTR2A beta-arrestin complementation, luminescence; percent of 30 µM serotonin response. activation, % at 7.6 µM. 360,000 compounds, 0.66% hits. AID 624169;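 active = activation above a run cutoff, the mean activation of all tested compounds plus 3 SD, cut at about 14% in these data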
Target sequence (P35363 whole entry, looked up): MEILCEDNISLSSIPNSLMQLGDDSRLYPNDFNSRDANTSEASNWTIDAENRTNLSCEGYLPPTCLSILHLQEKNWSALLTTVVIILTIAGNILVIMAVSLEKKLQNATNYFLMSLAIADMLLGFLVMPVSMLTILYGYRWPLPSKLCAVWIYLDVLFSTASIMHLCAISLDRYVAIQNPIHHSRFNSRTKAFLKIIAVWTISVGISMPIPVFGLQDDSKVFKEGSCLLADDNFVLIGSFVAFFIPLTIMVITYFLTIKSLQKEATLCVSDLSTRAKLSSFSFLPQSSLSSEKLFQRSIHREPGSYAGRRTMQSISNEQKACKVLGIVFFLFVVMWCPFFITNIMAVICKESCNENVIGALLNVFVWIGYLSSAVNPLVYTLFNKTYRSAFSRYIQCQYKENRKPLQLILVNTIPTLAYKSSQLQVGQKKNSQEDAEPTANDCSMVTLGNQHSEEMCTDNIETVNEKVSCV
TbMetRS inhib: blocks T. brucei methionyl-tRNA synthetase activity | purified T. brucei MetRS, ATP depletion, Kinase-Glo luminescence | inhibition, % at 11.9 µM | 360,000 compounds, 0.4% hits;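 active = inhibition above a per-plate cutoff of the control wells' mean inhibition plus 3 SD, cut at about 5.5% in these data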
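Measured by: Kinase-Glo luciferase luminescence reporting remaining unconsumed ATP. Material: purified T. brucei MetRS enzyme. Doses: 11.9 µM compound single dose, 0.9% DMSO. Medium: HEPES buffer containing pyrophosphatase, BSA, spermine, DTT. Times: 15 min preincubation, 2 h reaction, all 25 °C. Reagent: methionine, ATP and bulk E. coli tRNA.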
AHR act: activators of human aryl hydrocarbon receptor | P35869 | activation, % at 5 µM | 320,000 compounds, 2.5% hits | AHR-responsive luciferase reporter cells, luminescence; in the data active = activation above about 47%
AI-2 QS mod: Vibrio harveyi AI-2 quorum sensing modulation; Vibrio harveyi JMH597 AI-2 luminescence/OD600 ratio, 9 h; stronger effect = lower value; strain lacks LuxN and CqsS sensors; 0 = neutral-control median; activity change, % at 7.5 µM; 300,000 compounds, 0.4% hits; in the data active = activity change below about -75%, passing the limit was not always enough;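 note: luminescence divided by OD600 gain over 9 h not by final OD600 alone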
MsrA act: activates bovine MsrA enzyme. 360,000 compounds, 0.3% hits. purified bovine MsrA, absorbance read-out. activation, % at 10.6 µM; in the data active = activation above about 7.5%
MsrA inhibitor: bovine MsrA inhibition; purified bovine MsrA, absorbance read-out; 360,000 compounds, 0.75% hits; inhibition, % at 15.5 µM; in the data active = inhibition above about 4.5%
Large screens that a line does not name were inactive.

O=C(NC(=S)NNC(=O)c1cnccn1)c1ccc(F)cc1	AI-2 QS mod -89.4
CCn1c(C)c(C)c2cc(C(=O)NCCN3CCCCCC3)ccc21	none
Cc1ccc(N(C)c2nc(N)nc(N)c2N=O)cc1	none (no result: m5-HT2A agonist, TbMetRS inhib, AHR act, AI-2 QS mod, MsrA act)
CC(c1nccs1)N(C)c1nc2nonc2nc1NC1CC1 (centres undefined)	none
CC(C(=O)Nc1ccccc1)N1C(=O)c2ccccc2C1=O (centres undefined)	none
Cc1ccc(NC(=O)CNCc2cccs2)cc1Br	AI-2 QS mod -76
Cc1ccc(NC(=O)CSCC(=O)Nc2cc(S(=O)(=O)N3CCOCC3)ccc2OC(C)C)cc1	none (no result: AHR act, AI-2 QS mod)
O=C(CCCSc1nc2ccccc2s1)NCc1ccc2c(c1)OCO2	AHR act 49.9
O=c1cc(-c2ccccc2)[nH]c2ccccc12	none
COc1ccc(NC(=O)CSc2nnc(C)n2N)cc1S(=O)(=O)N1CCCCC1	none (no result: AI-2 QS mod)
COc1cccc(-c2cccc(NC(=O)C3CCN(CC4CCOC4)CC3)c2)c1 (centres undefined)	none
N#C/C(=C\c1ccc([N+](=O)[O-])o1)c1nc2ccccc2[nH]1	AHR act 54.6 (no result: m5-HT2A agonist, TbMetRS inhib, MsrA act)
CC(=O)c1cccc(NC(=S)N2CCN(CCN3C(=O)c4cccc5cccc(c45)C3=O)CC2)c1	none
CCO[C@H]1OC(C(=O)N2CCN(C)CC2)=C[C@@H](c2ccc(Br)cc2)[C@@H]1CCCO	none
Cc1ccc(C(=O)N/C(=C\c2cccs2)c2nc3ccccc3[nH]2)cc1	MsrA inhibitor 4.6
CNC(=S)N/N=C(\C)c1ccc2c(c1)OCO2	AHR act 72.1
COC(=O)[C@]12C[C@H](CC(=O)NCCCCc3ccccc3)C(=O)N(Cc3ccccc3)C1=C[C@H](C1CCCC1)O[C@@H]2C	none (no result: m5-HT2A agonist, TbMetRS inhib, AHR act, AI-2 QS mod, MsrA act)
COc1ccc(/C=C(/NC(=O)c2ccco2)C(=O)N2CCCCCC2)cc1OC	none
Cc1[nH]c2ccccc2c1/C=N/NC(=O)CNC(=O)c1ccccc1	none
O=C(COC(=O)c1n[nH]c2ccccc12)Nc1cccc(S(=O)(=O)N2CCOCC2)c1	none (no result: AHR act)
O=C(Nc1nc2c(s1)CCCC2)c1cccs1	AHR act 58.5 (no result: AI-2 QS mod)
O=c1[nH]c2ccccc2nc1CCc1ccccc1	AHR act 58.3
COc1cccc(C(=O)Cn2c(NCCO)nc3ccccc32)c1	none
CC1(C(=O)NS(=O)(=O)c2ccc(C#N)cc2)CCN1C(=O)c1ccccc1CCc1ccccc1 (centres undefined)	none (no result: AHR act, AI-2 QS mod)
COC(=O)[C@]12C[C@H](CC(=O)NCc3ccc(OC)c(OC)c3)C(=O)N(Cc3ccc4c(c3)OCO4)C1=C[C@H](COCc1ccccc1)O[C@@H]2C	none (no result: m5-HT2A agonist, TbMetRS inhib, AHR act, AI-2 QS mod, MsrA act)
Cc1cc(OCC(=O)N2CCN(c3ccccn3)CC2)c(C)cc1Br	AHR act 54
CC1=NN=C(c2ccccc2)C(c2c[nH]c3ccccc23)N1O (centres undefined)	AHR act 68.1
COc1ccccc1NC(=O)Nc1nc(CC(=O)Nc2cc(F)ccc2F)cs1	AHR act 62.7
CCn1ncc(C(=O)Nc2cccc(Cl)c2)c1C	AHR act 79
O=C(COC(=O)Cn1cnc2ccccc21)Nc1ccc(F)c(F)c1	none (no result: AI-2 QS mod)
Cc1ccc(S(=O)(=O)NCC(=O)Nc2cccnc2)cc1C	none (no result: AI-2 QS mod)
CCOc1ccc(-c2nnc3ccc(SCC(=O)Nc4nc5ccccc5s4)nn23)cc1	AHR act 73.3
Nc1nc2nc(-c3ccccc3)cc(C(F)(F)F)c2s1	AHR act 67.8 (no result: AI-2 QS mod)
Nc1nc(-c2ccc(Cl)cc2Cl)cn1N	AHR act 65
CS(=O)(=O)Nc1ccc(-c2ccc(/C=C3\SC(N)=NC3=O)o2)cc1	AHR act 58
Cn1c(=O)c2c(nc(Oc3cccc(Br)c3)n2C)n(C)c1=O	AHR act 48
N#C/C(=C\c1ccc(-c2cccc([N+](=O)[O-])c2)o1)C(=O)Nc1nc(-c2cccs2)cs1	AHR act 79
COc1ccc(-c2cc(NC(=O)Cc3c(C)[nH]c4ccccc34)ccc2Nc2cccnc2)cc1OC	none (no result: m5-HT2A agonist, TbMetRS inhib, AHR act, AI-2 QS mod, MsrA act)
NC(=O)c1cc(Br)cc2c3c([nH]c12)CCCC3	AHR act 64
Cn1c(-c2cc3ccccc3oc2=O)nc2ccccc21	none
CCc1ccc2[nH]c(C(=O)Nc3ccc(F)cc3Br)cc2c1	AHR act 48.6
